Results reported in ChEMBL document CHEMBL4024770, “Augmentation of Anticancer Drug Efficacy in Murine Hepatocellular Carcinoma Cells by a Peripherally Acting Competitive N-Methyl-d-aspartate (NMDA) Receptor Antagonist” (J Med Chem, 2017).

Columns and labels:
[1] = target: Glutamate receptor ionotropic, kainate 1 (Rattus norvegicus, UniProt P22756); test: Displacement of [3H]-SYM2081 from recombinant homomeric rat GluK1 (Q)1b receptor expressed in baculovirus infected Sf9 insect cell membranes by scintillation counting method
Mus musculus [2] = organism: Mus musculus; test: (§1) Antagonist activity at NMDA receptor in Nras driven p53 deficient mouse HCC cell membranes assessed as decrease in Slc2a1 protein expression levels by measuring [14C]-D-glucose accumulation at 10 uM preincubated for 24 hrs followed by compound wash out and addition of [14C]-D-glucose measured after 5 mins by scintillation counting method relative to control; set-up: scale not given: the % may be the effect or the level left
Procedure, shortened: (§2)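 Nras p53−/− HCC cells (1 × 10⁵/well) were pretreated 24 h with or without 10 μM. They were then washed 3× in warm HBSS (choline chloride, pH 7.4) and incubated at 37 °C with probe in HBSS. Incubation was 30 min for [3H]-digoxin, 20 μM fluorescein or 10 μM sorafenib, and 5 min for [14C]-L-leucine or [14C]-D-glucose. Cells were washed ice-cold and lysed in 0.1 M NaOH. Read-out was scintillation, fluorescence or LC-MS/MS, normalized to protein.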

Mus musculus [3] = organism: Mus musculus; test: as §1, with “in Abcb1” for “in Slc2a1”, “measuring [3H]-digoxin” for “measuring [14C]-D-glucose”, “of [3H]-digoxin” for “of [14C]-D-glucose”, “after 30” for “after 5”; set-up: scale not given: the % may be the effect or the level left; procedure, shortened: as §2
Liver = test: Tmax in mouse liver at 10 mg/kg, ip administered as bolus dose by LC-MS/MS analysis; type: ADME, organism-based; details: in vivo
Procedure, shortened: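 Adult male mice (25 ± 5 g) given a single 10 mg/kg i.p. bolus, prepared as a 5.0 mM solution in 0.9% NaCl. Animals were decapitated at five time points between 10 and 240 min. Plasma was precipitated with acetonitrile containing internal standard. Brain and liver were homogenized in water (1:3) and precipitated the same way. Analysis by LC-MS/MS, with AUC0–240, Cmax, tmax, t½β and liver/plasma ratio derived from the concentration-time data.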

Mus musculus [4] = organism: Mus musculus; test: Antagonist activity at NMDA receptor in Nras driven p53 deficient mouse HCC cell membranes assessed as PGE2 levels at 10 uM after 24 hrs by LC-MS/MS method relative to control; set-up: scale not given: the % may be the effect or the level left
Procedure, shortened: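 Mouse Nras-driven p53−/− HCC cells in DMEM with 2 mM L-glutamine, 10% heat-inactivated FBS and penicillin/streptomycin. Cells incubated 24 h with or without antagonist, either without LPS or with 2.5 μg/mL LPS in the growth medium. Cells washed three times with ice-cold HBSS and lysed in acetonitrile on ice. PGE₂ in lysates measured by LC-MS/MS (LLOQ 1 nM) and expressed as % of control; n=3.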

Mus musculus [5] = organism: Mus musculus; test: Antagonist activity at NMDA receptor in Nras driven p53 deficient mouse HCC cell membranes assessed as Abcg2 protein expression levels at 10 uM by […] analysis relative to control; set-up: scale not given: the % may be the effect or the level left
Procedure, shortened: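 Mouse Nras-driven p53−/− HCC cells in DMEM with 10% FBS, exposed 48 h with or without 10 μM antagonist, washed, pelleted and snap-frozen. Crude membrane fraction isolated. 50 μg protein reduced, alkylated, precipitated, then Lys-C digested (3 h, rt) and trypsin digested (1:100, 37°C, 16 h). One unique peptide per transporter quantified by multiplexed SRM/MRM LC-MS/MS against stable isotope-labelled standards. Unpaired two-tailed t-test versus control, n=4.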

Sequence of Glutamate receptor ionotropic, kainate 1 (P22756 whole entry): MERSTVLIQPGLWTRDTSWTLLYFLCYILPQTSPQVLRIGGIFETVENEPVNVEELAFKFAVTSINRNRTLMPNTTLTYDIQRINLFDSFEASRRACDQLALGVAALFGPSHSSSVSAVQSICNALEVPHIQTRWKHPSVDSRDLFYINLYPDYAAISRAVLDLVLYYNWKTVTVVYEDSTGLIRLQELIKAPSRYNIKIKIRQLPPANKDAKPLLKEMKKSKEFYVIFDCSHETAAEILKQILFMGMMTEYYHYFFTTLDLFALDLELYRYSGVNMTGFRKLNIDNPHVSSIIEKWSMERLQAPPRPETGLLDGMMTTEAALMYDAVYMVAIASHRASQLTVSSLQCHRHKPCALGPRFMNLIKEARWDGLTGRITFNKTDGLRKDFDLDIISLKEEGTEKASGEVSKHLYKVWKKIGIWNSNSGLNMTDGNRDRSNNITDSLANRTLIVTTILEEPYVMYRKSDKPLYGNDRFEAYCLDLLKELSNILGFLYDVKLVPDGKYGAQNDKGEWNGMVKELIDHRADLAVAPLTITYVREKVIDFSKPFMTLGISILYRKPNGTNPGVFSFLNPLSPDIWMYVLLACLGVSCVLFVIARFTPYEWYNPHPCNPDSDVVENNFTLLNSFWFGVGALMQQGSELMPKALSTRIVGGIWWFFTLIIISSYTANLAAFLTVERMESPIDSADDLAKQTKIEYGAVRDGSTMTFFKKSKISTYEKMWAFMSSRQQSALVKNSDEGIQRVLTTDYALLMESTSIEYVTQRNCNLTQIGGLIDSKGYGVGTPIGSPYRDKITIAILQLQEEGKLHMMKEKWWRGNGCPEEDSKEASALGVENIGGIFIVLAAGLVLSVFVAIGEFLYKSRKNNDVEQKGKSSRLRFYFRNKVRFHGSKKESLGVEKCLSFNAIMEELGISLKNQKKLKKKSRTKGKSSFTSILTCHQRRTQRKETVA

Ki [1]: 154 µM
Activity (Mus musculus [2]): 84%
Activity (Mus musculus [3]): 149%
Tmax (Liver): 30 min
Activity (Mus musculus [4]): 68%
Activity (Mus musculus [5]): 34%
Structure (SMILES): Cl.O=C(O)c1cc([C@H]2CCN[C@@H]2C(=O)O)ccc1Cl
